Read-outs that look alike come from different tables or passages of the source. Values belong to the compound of their own block, whether it stands above or below them.
How the values were obtained:
normal rats [1] = experiment: Food intake and body weight during 6-day CB1 antagonist infusion in lean rats; format: in vivo, rat; conditions: 6 days; for body weight / food intake: lean rats
How it was run: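 Rats on standard chow received test compound for 6 days, either 3 or 5 μg/rat per day icv or 5 μg/rat per day s.c. Both routes used osmotic minipumps. Vehicle was isotonic saline with 0.3% Tween 80. Icv cannula placement was checked by drinking response to icv angiotensin II (5 ng/μl). Vehicle pair-fed rats got the treated group's daily intake before dark onset. Food intake and body weight were recorded daily. n=5–7, means ± SE.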

DIO rats [2] = format: in vivo, rat; conditions: 6 days
DIO rats [3] = experiment: Plasma measurements after central or global CB1 blockade in DIO rats; format: in vivo; conditions: Central CB1 blockade, icv 5 μg/rat per day, 6 days, mean ± SE
How it was run: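 Diet-induced obese rats (45% high-fat diet, 8 weeks) got test compound 5 μg/rat per day icv for 6 days, alongside vehicle and pair-fed controls. Plasma glucose was measured by the glucose oxidase method, and nonesterified fatty acids by commercial kit. Corticosterone and insulin were measured by double-antibody radioimmunoassay. Means ± SE.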

[4] = format: in vivo, mice (C57BL/6J; conditions: male, C57BL/6J, mouse, ip, 10 mg/kg
DIO rats [5] = experiment: Triglyceride content in epididymal WAT and plasma of DIO rats; format: in vivo, rat; conditions: 6 days
How it was run: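 Diet-induced obese rats received test compound for 6 days, either 5 μg/day icv by minipump or 10 mg/kg per day i.p., alongside vehicle and pair-fed groups. Lipids were extracted from epididymal WAT. After the organic solvent was evaporated, triglyceride was measured enzymatically in duplicate. Plasma triglyceride was measured by commercial kit. n=5–7, means ± SE.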

normal rats [6] = experiment: Quantitative RT-PCR of lipid metabolism enzymes in WAT and liver of lean rats; format: in vivo, rat; conditions: 6 days
How it was run: (§1)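 Lean or diet-induced obese rats received 6-day treatment with vehicle and pair-fed controls. Epididymal WAT and liver were freeze-clamped and kept at −80°C. Real-time qPCR used SYBR Green, ~70 ng template cDNA and primers at 0.5 μmol/l final. Relative levels came from a standard curve and were normalised to ribosomal protein S29 in WAT and cyclophilin A in liver. n=5–7, means ± SE.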

DIO rats [7] = format: in vivo, rat
How it was run: as §1

DIO rats [8] = format: in vivo, rat; conditions: 6 days; remark: listed apart in the source
How it was run: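 Male Sprague-Dawley rats were fed a 45% high-fat diet for 8 weeks, then given vehicle or test compound for 6 days, with a vehicle pair-fed group. They were fasted overnight and anaesthetised with pentobarbital 50 mg/kg i.p. Clamps were run basal and insulin-stimulated (200 mU/ml) with D-[U-14C]glucose infusion (5 μCi/ml). A 2-deoxy-D-[1-3H]glucose bolus (30 μCi/rat) followed, and tissue 2-DG-6-P gave a utilisation index in ng/min/mg. n=5–7.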

[9] = test system: diet-induced obese (DIO) mice; conditions: cited from earlier work
Zucker rats = conditions: cited from earlier work
[10] = test system: isolated soleus muscle of ob/ob mice; conditions: cited from earlier work
rat = conditions: acute intracerebroventricular injection, 3 μg/rat per day; cited from earlier work
obese Zucker rats = conditions: 30 mg/kg, 8 weeks; cited from earlier work
CB1 receptor = conditions: by reducing food intake and increasing energy expenditure and fat oxidation; cited from earlier work
[11] = intracerebroventricular 3 μg/rat per day
[12] = intracerebroventricular 5 μg/rat per day
[13] = peripheral 5 μg/rat per day via subcutaneous minipumps
[14] = normal rats, icv 5 μg/day, similar in vehicle pair-fed group
[15] = ip 10 mg/kg, 6 days, independent of hypophagia

Cmax ([4]; brain): 1010 ± 384 ng/g
concentration at 25.1 h ([4]; brain): 186 ± 37.5 ng/g
half-life ([4]; brain): 9.44 h
Cmax ([4]; serum): 258 ± 58.9 ng/mL
concentration at 25.1 h ([4]; serum): 20.5 ± 9.25 ng/mL
half-life ([4]; serum): 6.33 h
Structure (SMILES): Cc1c(C(=O)NN2CCCCC2)nn(-c2ccc(Cl)cc2Cl)c1-c1ccc(Cl)cc1 [SR141716, Rimonabant]
body weight (normal rats [1]; [11]): no effect
food intake (normal rats [1]; [11]): no effect
body weight (normal rats [1]; [12]): loss of body weight
body weight (normal rats [1]; [13]): unable to detect changes
food intake (normal rats [1]; [13]): unable to detect changes
decrease in food intake (normal rats [1]; normal rats, intracerebroventricular 5 μg/rat per day): 17%
decrease in food intake (DIO rats [2]; [12]): 31%
body weight (DIO rats [2]; intracerebroventricular 5 μg/rat per day, mimicked by pair feeding): loss of body weight
decrease in food consumption (DIO rats [2]; intraperitoneal 10 mg/kg per day, P < 0.01): 40%
Corticosterone (plasma) (DIO rats [3]): 59.77 ± 7.26 ng/mL
Glucose (plasma) (DIO rats [3]): 3.78 ± 0.12 mmol/L
Insulin (plasma) (DIO rats [3]): 0.58 ± 0.12 ng/mL
Nonesterified fatty acids (plasma) (DIO rats [3]): 0.66 ± 0.13 mmol/L
triglyceride levels in WAT (DIO rats [5]; icv 5 μg/day): did not modify
triglyceride levels in plasma (DIO rats [5]; icv 5 μg/day): did not modify
WAT triglyceride content (DIO rats [5]; ip 10 mg/kg, not observed in vehicle pair-fed group): decreased
WAT mRNA expression of lipid metabolism enzymes (normal rats [6]; lean rats, 5 μg/rat per day given peripherally): no change
liver gene expression of key enzymes regulating triglyceride metabolism (normal rats [6]; lean rats, icv 5 μg/day): No significant difference
WAT expression of CPT-1 (normal rats [6]; [14]): increased
WAT expression of genes promoting lipogenesis and triglyceride storage (FAS, SCD-1, ACCα, LPL) (normal rats [6]; [14]): markedly reduced
expression of hormone-sensitive lipase and adipose triglyceride lipase (DIO rats [7]; WAT, drug treatment (data not shown)): not modified
WAT CPT-1 expression (DIO rats [7]; icv 5 μg/day, 6 days): trend toward an increase
WAT SCD-1 expression (DIO rats [7]; icv 5 μg/day, 6 days, also present in pair-fed group): decrease
liver SCD-1 expression (DIO rats [7]; icv 5 μg/day, 6 days, similar decrease in vehicle pair-fed animals): decreased
liver gene expression of lipid metabolism enzymes (DIO rats [7]; ip 10 mg/kg, 6 days): No modification
liver expression of glucose-6-phosphatase (DIO rats [7]; ip 10 mg/kg, 6 days, also in vehicle pair-fed group): marked decrease
WAT CPT-1 expression (DIO rats [7]; [15]): increase
WAT SCD-1 expression (DIO rats [7]; [15]): decrease
overall insulin sensitivity (DIO rats [8]; icv 5 μg/day): failed to elicit any change
glucose infusion rate (GIR) (DIO rats [8]; icv 5 μg/day, vs vehicle): identical
glucose uptake in skeletal muscle and WAT (DIO rats [8]; icv 5 μg/day, vs vehicle): identical
hepatic glucose production (HGP) (DIO rats [8]; icv 5 μg/day, vs vehicle): identical
overall insulin sensitivity (DIO rats [8]; ip 10 mg/kg): enhanced
hepatic glucose production (HGP) (DIO rats [8]; ip 10 mg/kg, comparable in vehicle pair-fed rats): suppressed
glucose utilization by adipose tissue (DIO rats [8]; ip 10 mg/kg, food-independent effect): increased
glucose infusion rate (GIR) (DIO rats [8]; ip 10 mg/kg, similar increase in vehicle pair-fed group): higher
body weight [9]: maintained reduction
food intake [9]: transient suppression
body weight (Zucker rats): maintained reduction
food intake (Zucker rats): transient suppression
glucose uptake [10]: increases
food intake (rat): decreases
hepatic lipid metabolism (obese Zucker rats): food intake–independent effect

Structure (SMILES): C[C@H](NC(=O)C(C)(C)Oc1ccc(C(F)(F)F)cn1)[C@@H](Cc1ccc(Cl)cc1)c1cccc(C#N)c1 [taranabant]
body weight (CB1 receptor): weight loss
